Measured values from ChEMBL document CHEMBL4689842, “EUbOPEN Chemogenomics Library wave 1” (2021).
Where “and” joins values, the source holds several entries; their conditions need not be identical. Equal values may be shown once.

Tested on: Fibroblast
Assay: Multiplex assay against human fibroblast
Assay type: toxicity, cell-based
Outline: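 Values for tubulin, mitochondrial-mass and membrane-permeability phenotypes are per cents of cells with healthy nuclei. These cells were identified by CellPathfinder machine-learning gating of live cells that had been stained at seeding with Hoechst33342, BioTracker Green Microtubule Cytoskeleton Dye, MitoTracker Red and Annexin V Alexa Fluor 680 and imaged on a CQ1 microscope at 37°C and 5% CO2 after compound addition. The gating first set Hoechst high-intensity objects apart from normal cells, then split normal cells into healthy, pyknosed or fragmented nuclei, and pyknosed cells into mitotic or apoptotic.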

[1] = 12 h, 1 µM, compound concentration 1 uM, replicate 1
[2] = 12 h, 1 µM, compound concentration 1 uM, replicate 2
[3] = 12 h, 10 µM, compound concentration 10 uM, replicate 1
[4] = 12 h, 10 µM, compound concentration 10 uM, replicate 2
[5] = 24 h, 1 µM, compound concentration 1 uM, replicate 1
[6] = 24 h, 1 µM, compound concentration 1 uM, replicate 2
[7] = 24 h, 10 µM, compound concentration 10 uM, replicate 1
[8] = 24 h, 10 µM, compound concentration 10 uM, replicate 2
[9] = 48 h, 1 µM, compound concentration 1 uM, replicate 1
[10] = 48 h, 1 µM, compound concentration 1 uM, replicate 2
[11] = 48 h, 10 µM, compound concentration 10 uM, replicate 1
[12] = 48 h, 10 µM, compound concentration 10 uM, replicate 2

How did the “Population Apoptotic (%)” value [1] turn out when `CS(=O)(=O)N1CCCC(NC(=O)[C@H](CCC2CCCCC2)NC(=O)c2ccc(CNc3ncnc4c3nnn4-c3ccccc3)cc2)C1` (stereo not given in full) [SR-301] was run?
The value was 58% and 60% and 56%.

What about the “Population Fragmented Nuclei (%)” value [1] of the same compound?
The value was 22% and 18% and 20%.

What about the “Population Healthy Nuclei (%)” value [1] of the same compound?
Its value is 31% and 27% and 35%.

What about the “Population Hoechst High Intensity Objects (%)” value [1] of the same compound?
The value was 21% and 15% and 12%.

And the “Population Membrane Permeable-Phenotype (%)” value [1]?
Its value is 16% and 32% and 28%.

And the “Population Mitochondria Different-Phenotype (%)” value [1]?
The value was 13% and 12% and 26%.

And the “Population Mitotic Cells (%)” value [1]?
Its value is 41% and 39% and 43%.

And the “Population Normal (%)” value [1]?
The value was 78% and 84% and 87%.

And the “Population Pyknosed Nuclei (%)” value [1]?
Its value is 46% and 53% and 44%.

And the “Population Tubulin-Different-Phenotype (%)” value [1]?
The value was 47% and 61% and 57%.

What about the “Total Cell Count” value [1] of the same compound?
Its value is 146 and 134.

What about the “Population Apoptotic (%)” value [2] of the same compound?
Its value is 25% and 63% and 33%.

And the “Population Fragmented Nuclei (%)” value [2]?
Its value is 14% and 11% and 7%.

And the “Population Healthy Nuclei (%)” value [2]?
Its value is 81% and 70% and 89%.

What about the “Population Mitochondria Different-Phenotype (%)” value [2] of the same compound?
The value was 20% and 14% and 10%.

And the “Population Mitotic Cells (%)” value [2]?
The value was 75% and 36% and 66%.

What about the “Population Normal (%)” value [2] of the same compound?
Its value is 80% and 86% and 94%.

And the “Population Tubulin-Different-Phenotype (%)” value [2]?
The value was 21% and 19% and 12%.

What about the “Total Cell Count” value [2] of the same compound?
Its value is 135 and 58 and 69.

And the “Population Apoptotic (%)” value [3]?
The value was 94% and 85% and 73%.

And the “Population Fragmented Nuclei (%)” value [3]?
Its value is 34% and 37% and 21%.

What about the “Population Healthy Nuclei (%)” value [3] of the same compound?
Its value is 20% and 17% and 28%.

What about the “Population Hoechst High Intensity Objects (%)” value [3] of the same compound?
Its value is 19% and 17% and 12%.

And the “Population Membrane Permeable-Phenotype (%)” value [3]?
The value was 36% and 16% and 19%.

What about the “Population Mitochondria Different-Phenotype (%)” value [3] of the same compound?
The value was 20% and 25% and 36%.

What about the “Population Normal (%)” value [3] of the same compound?
The value was 80% and 82% and 87%.

What about the “Population Pyknosed Nuclei (%)” value [3] of the same compound?
Its value is 45% and 44% and 50%.

And the “Population Tubulin-Different-Phenotype (%)” value [3]?
The value was 32% and 48% and 51%.

What about the “Total Cell Count” value [3] of the same compound?
The value was 153 and 216 and 163.

And the “Population Apoptotic (%)” value [4]?
Its value is 80% and 75% and 41%.

What about the “Population Fragmented Nuclei (%)” value [4] of the same compound?
The value was 39% and 27%.

And the “Population Healthy Nuclei (%)” value [4]?
Its value is 25% and 58%.

And the “Population Membrane Permeable-Phenotype (%)” value [4]?
Its value is 61% and 54% and 30%.

What about the “Population Mitochondria Different-Phenotype (%)” value [4] of the same compound?
Its value is 66% and 54% and 34%.

What about the “Population Mitotic Cells (%)” value [4] of the same compound?
The value was 20% and 25% and 58%.

What about the “Population Normal (%)” value [4] of the same compound?
Its value is 89% and 95% and 97%.

And the “Population Pyknosed Nuclei (%)” value [4]?
Its value is 39% and 47% and 20%.

What about the “Population Tubulin-Different-Phenotype (%)” value [4] of the same compound?
The value was 55% and 54% and 34%.

What about the “Total Cell Count” value [4] of the same compound?
The value was 89 and 86 and 105.

What about the “Population Apoptotic (%)” value [5] of the same compound?
Its value is 58% and 59% and 61%.

And the “Population Fragmented Nuclei (%)” value [5]?
Its value is 20% and 24% and 25%.

What about the “Population Healthy Nuclei (%)” value [5] of the same compound?
Its value is 39% and 33% and 42%.

What about the “Population Hoechst High Intensity Objects (%)” value [5] of the same compound?
Its value is 18% and 10%.

What about the “Population Membrane Permeable-Phenotype (%)” value [5] of the same compound?
The value was 35% and 23% and 20%.

And the “Population Mitochondria Different-Phenotype (%)” value [5]?
Its value is 17% and 9% and 18%.

What about the “Population Mitotic Cells (%)” value [5] of the same compound?
The value was 41% and 40% and 38%.

And the “Population Normal (%)” value [5]?
The value was 81% and 89%.

What about the “Population Pyknosed Nuclei (%)” value [5] of the same compound?
The value was 41% and 42% and 31%.

What about the “Population Tubulin-Different-Phenotype (%)” value [5] of the same compound?
The value was 53% and 66% and 52%.

What about the “Total Cell Count” value [5] of the same compound?
The value was 123 and 142 and 153.

And the “Population Fragmented Nuclei (%)” value [6]?
The value was 12% and 7%.

What about the “Population Healthy Nuclei (%)” value [6] of the same compound?
Its value is 78% and 80% and 86%.

What about the “Population Membrane Permeable-Phenotype (%)” value [6] of the same compound?
Its value is 7% and 6% and 3%.

What about the “Population Mitochondria Different-Phenotype (%)” value [6] of the same compound?
Its value is 20% and 10% and 8%.

What about the “Population Mitotic Cells (%)” value [6] of the same compound?
Its value is 87% and 60% and 55%.

And the “Population Normal (%)” value [6]?
The value was 80% and 95% and 96%.

What about the “Population Pyknosed Nuclei (%)” value [6] of the same compound?
The value was 9% and 12% and 6%.

And the “Population Tubulin-Different-Phenotype (%)” value [6]?
Its value is 13% and 26% and 14%.

And the “Total Cell Count” value [6]?
Its value is 148 and 64 and 84.

What about the “Population Apoptotic (%)” value [7] of the same compound?
The value was 84% and 87%.

What about the “Population Fragmented Nuclei (%)” value [7] of the same compound?
Its value is 31% and 40% and 42%.

And the “Population Healthy Nuclei (%)” value [7]?
Its value is 24% and 22%.

What about the “Population Hoechst High Intensity Objects (%)” value [7] of the same compound?
The value was 20% and 15% and 21%.

And the “Population Membrane Permeable-Phenotype (%)” value [7]?
The value was 23% and 21% and 17%.

And the “Population Mitochondria Different-Phenotype (%)” value [7]?
Its value is 43% and 48% and 34%.

What about the “Population Mitotic Cells (%)” value [7] of the same compound?
The value was 15% and 12%.

What about the “Population Normal (%)” value [7] of the same compound?
Its value is 79% and 84% and 78%.

What about the “Population Pyknosed Nuclei (%)” value [7] of the same compound?
Its value is 43% and 36% and 35%.

What about the “Population Tubulin-Different-Phenotype (%)” value [7] of the same compound?
The value was 63% and 53% and 68%.

And the “Total Cell Count” value [7]?
The value was 154 and 214 and 166.

What about the “Population Apoptotic (%)” value [8] of the same compound?
Its value is 91% and 94% and 89%.

What about the “Population Fragmented Nuclei (%)” value [8] of the same compound?
Its value is 25% and 32% and 19%.

And the “Population Hoechst High Intensity Objects (%)” value [8]?
Its value is 9%.

What about the “Population Mitotic Cells (%)” value [8] of the same compound?
The value was 8% and 5% and 10%.

What about the “Population Normal (%)” value [8] of the same compound?
The value was 90%.

What about the “Population Pyknosed Nuclei (%)” value [8] of the same compound?
The value was 49% and 50% and 21%.

And the “Total Cell Count” value [8]?
The value was 98 and 89 and 110.

What about the “Population Apoptotic (%)” value [9] of the same compound?
The value was 75% and 70%.

And the “Population Fragmented Nuclei (%)” value [9]?
Its value is 38% and 39% and 30%.

And the “Population Healthy Nuclei (%)” value [9]?
The value was 46% and 41%.

And the “Population Hoechst High Intensity Objects (%)” value [9]?
The value was 25% and 18%.

And the “Population Membrane Permeable-Phenotype (%)” value [9]?
The value was 32% and 27% and 25%.

And the “Population Mitochondria Different-Phenotype (%)” value [9]?
Its value is 8% and 9% and 10%.

What about the “Population Mitotic Cells (%)” value [9] of the same compound?
Its value is 25% and 30%.

And the “Population Normal (%)” value [9]?
Its value is 74% and 81%.

What about the “Population Pyknosed Nuclei (%)” value [9] of the same compound?
The value was 16% and 19% and 23%.

And the “Population Tubulin-Different-Phenotype (%)” value [9]?
Its value is 43% and 48% and 50%.

What about the “Total Cell Count” value [9] of the same compound?
The value was 135 and 127 and 148.

What about the “Population Apoptotic (%)” value [10] of the same compound?
The value was 100% and 60%.

And the “Population Fragmented Nuclei (%)” value [10]?
The value was 19% and 21% and 22%.

And the “Population Healthy Nuclei (%)” value [10]?
Its value is 80% and 73% and 75%.

And the “Population Hoechst High Intensity Objects (%)” value [10]?
The value was 8% and 7% and 5%.

What about the “Population Membrane Permeable-Phenotype (%)” value [10] of the same compound?
Its value is 20% and 15% and 13%.

And the “Population Mitochondria Different-Phenotype (%)” value [10]?
Its value is 3% and 1%.

What about the “Population Normal (%)” value [10] of the same compound?
The value was 91% and 92% and 94%.

And the “Population Pyknosed Nuclei (%)” value [10]?
Its value is 0% and 4% and 1%.

What about the “Population Tubulin-Different-Phenotype (%)” value [10] of the same compound?
Its value is 39% and 17% and 40%.

What about the “Total Cell Count” value [10] of the same compound?
Its value is 131 and 116 and 118.

And the “Population Apoptotic (%)” value [11]?
The value was 85% and 83% and 92%.

And the “Population Fragmented Nuclei (%)” value [11]?
The value was 41% and 44% and 50%.

And the “Population Healthy Nuclei (%)” value [11]?
Its value is 22% and 29% and 25%.

And the “Population Hoechst High Intensity Objects (%)” value [11]?
Its value is 20% and 26%.

What about the “Population Membrane Permeable-Phenotype (%)” value [11] of the same compound?
Its value is 32% and 23%.

And the “Population Mitochondria Different-Phenotype (%)” value [11]?
The value was 40% and 48% and 30%.

And the “Population Mitotic Cells (%)” value [11]?
The value was 15% and 16% and 7%.

And the “Population Normal (%)” value [11]?
The value was 79% and 73%.

And the “Population Pyknosed Nuclei (%)” value [11]?
The value was 35% and 25%.

What about the “Population Tubulin-Different-Phenotype (%)” value [11] of the same compound?
The value was 48% and 44% and 53%.

And the “Total Cell Count” value [11]?
Its value is 141 and 195.

And the “Population Apoptotic (%)” value [12]?
Its value is 84% and 100% and 94%.

What about the “Population Fragmented Nuclei (%)” value [12] of the same compound?
The value was 51% and 53%.

And the “Population Healthy Nuclei (%)” value [12]?
The value was 35% and 24% and 30%.

And the “Population Hoechst High Intensity Objects (%)” value [12]?
The value was 16% and 29%.

What about the “Population Membrane Permeable-Phenotype (%)” value [12] of the same compound?
The value was 34% and 14% and 27%.

And the “Population Mitochondria Different-Phenotype (%)” value [12]?
The value was 78% and 85% and 72%.

What about the “Population Mitotic Cells (%)” value [12] of the same compound?
Its value is 0% and 5%.

What about the “Population Normal (%)” value [12] of the same compound?
Its value is 83% and 70%.

And the “Population Pyknosed Nuclei (%)” value [12]?
The value was 20% and 24% and 15%.

What about the “Population Tubulin-Different-Phenotype (%)” value [12] of the same compound?
The value was 34% and 32% and 54%.

What about the “Total Cell Count” value [12] of the same compound?
Its value is 89 and 137 and 153.
